# Key:
# Assay type in all cases: functional
# [1] = system: Streptococcus pneumoniae; test: Antimicrobial activity against Streptococcus pneumoniae XZ7042 by microdilution method
# Summary of the method: (§1)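 Broth microdilution adapted for cationic antimicrobial peptides. Cultures grown to OD600 0.4 without inducer. Bacteria at a final 2 × 10^5/ml in 5-fold-diluted TH medium with 0.5% yeast extract, added to serial dilutions of test agent. After 1 h at 37°C, samples plated on blood agar and incubated 16 h at 37°C with 5% CO2. MIC and MBC read. At least three independent experiments; one representative shown.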
# [2] = system: Streptococcus pneumoniae; test: Antimicrobial activity against mega::aad9-positive Streptococcus pneumoniae XZ8006 by microdilution method; summary of the method: as §1
# [3] = system: Streptococcus pneumoniae; test: Antimicrobial activity against wild-type Streptococcus pneumoniae GA17457 by Etest method
# [4] = system: Streptococcus pneumoniae; test: Antimicrobial activity against mefE-mel::aph3-positive Streptococcus pneumoniae XZ8009 by Etest method
# [5] = system: Streptococcus pneumoniae; test: Antimicrobial activity against Streptococcus pneumoniae XZ7042 expressing PmefE-lacZ gene induced by pretreatment with 1 ug/ml of erythromycin for 1 hr by microdilution method
# Summary of the method: (§2)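 Cultures grown to OD600 0.4, split and pre-exposed 1 h to 1 μg/ml erythromycin. Final 2 × 10^5 bacteria/ml in 5-fold-diluted TH with 0.5% yeast extract, added to serial dilutions. After 1 h at 37°C, plated on blood agar. […] At least three independent experiments; one representative shown.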
# [6] = system: Streptococcus pneumoniae; test: Antimicrobial activity against Streptococcus pneumoniae XZ7042 by Etest method
# [7] = system: Streptococcus pneumoniae; test: Antimicrobial activity against mega::aad9-positive Streptococcus pneumoniae XZ8006 by Etest method
# [8] = system: Streptococcus pneumoniae; test: Antimicrobial activity against mega::aad9-positive Streptococcus pneumoniae XZ8004 by Etest method
# [9] = system: Streptococcus pneumoniae; test: Antimicrobial activity against mefE-mel::aph3-positive Streptococcus pneumoniae XZ8009 by microdilution method; summary of the method: as §1
# [10] = system: Streptococcus pneumoniae; test: Antimicrobial activity against wild-type Streptococcus pneumoniae GA17457 expressing PmefE-lacZ gene induced by pretreatment with 1 ug/ml of erythromycin for 1 hr by microdilution method; summary of the method: as §2
# [11] = system: Streptococcus pneumoniae; test: Antimicrobial activity against wild-type Streptococcus pneumoniae GA17457 by microdilution method; summary of the method: as §1
# [12] = system: Streptococcus pneumoniae; test: Antimicrobial activity against mefE-mel::aph3-positive Streptococcus pneumoniae XZ8009 expressing PmefE-lacZ gene induced by pretreatment with 50 ug/ml of compound for 1 hr by microdilution method
# Summary of the method: (§3)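 Cultures grown to OD600 0.4, then split and pre-exposed 1 h to subinhibitory LL-37: 200 μg/ml for GA17457 and XZ7042, 50 for XZ8006 and XZ8009, 100 for XZ8004. Cells then at a final 2 × 10^5/ml in 5-fold-diluted TH with 0.5% yeast extract, added to serial dilutions. […] At least three independent experiments.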
# [13] = system: Streptococcus pneumoniae; test: Antimicrobial activity against wild-type Streptococcus pneumoniae GA17457 expressing PmefE-lacZ gene induced by pretreatment with 200 ug/ml of compound for 1 hr by microdilution method; summary of the method: as §3
# [14] = system: Streptococcus pneumoniae; test: Antimicrobial activity against mega::aad9-positive Streptococcus pneumoniae XZ8004 expressing PmefE-lacZ gene induced by pretreatment with 100 ug/ml of compound for 1 hr by microdilution method; summary of the method: as §3
# [15] = system: Streptococcus pneumoniae; test: Antimicrobial activity against mega::aad9-positive Streptococcus pneumoniae XZ8006 expressing PmefE-lacZ gene induced by pretreatment with 50 ug/ml of compound for 1 hr by microdilution method; summary of the method: as §3
# [16] = system: Streptococcus pneumoniae; test: Antimicrobial activity against Streptococcus pneumoniae XZ7042 expressing PmefE-lacZ gene induced by pretreatment with 200 ug/ml of compound for 1 hr by microdilution method; summary of the method: as §3
# [17] = system: Streptococcus pneumoniae; test: Antimicrobial activity against mega::aad9-positive Streptococcus pneumoniae XZ8004 by microdilution method; summary of the method: as §1
# [18] = system: Streptococcus pneumoniae; test: Antimicrobial activity against wild-type Streptococcus pneumoniae GA17457 expressing PmefE-lacZ gene induced by pretreatment with 1 ug/ml of compound for 1 hr by microdilution method; summary of the method: as §2
# [19] = system: Streptococcus pneumoniae; test: Antimicrobial activity against Streptococcus pneumoniae XZ7042 expressing PmefE-lacZ gene induced by pretreatment with 200 ug/ml of LL-37 peptide for 1 hr by microdilution method; summary of the method: as §3
# [20] = system: Streptococcus pneumoniae; test: Antimicrobial activity against Streptococcus pneumoniae XZ7042 expressing PmefE-lacZ gene induced by pretreatment with 1 ug/ml of compound for 1 hr by microdilution method
# Summary of the method: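 Reporter: PmefE-lacZ integrated at bga in clinical isolate GA17457 (serotype 19A). Cultures grown to OD600 0.4, split, and grown 1 h with or without a subinhibitory 1 μg/ml inducer. […] Representative of ≥3 experiments.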
# [21] = system: Streptococcus pneumoniae; test: Antimicrobial activity against mega::aad9-positive Streptococcus pneumoniae XZ8004 expressing PmefE-lacZ gene induced by pretreatment with 100 ug/ml of LL-37 peptide for 1 hr by microdilution method; summary of the method: as §3
# [22] = system: Streptococcus pneumoniae; test: Antimicrobial activity against wild-type Streptococcus pneumoniae GA17457 expressing PmefE-lacZ gene induced by pretreatment with 200 ug/ml of LL-37 peptide for 1 hr by microdilution method; summary of the method: as §3
# [23] = system: Streptococcus pneumoniae; test: Antimicrobial activity against mefE-mel::aph3-positive Streptococcus pneumoniae XZ8009 expressing PmefE-lacZ gene induced by pretreatment with 50 ug/ml of LL-37 peptide for 1 hr by microdilution method; summary of the method: as §3
# [24] = system: Streptococcus pneumoniae; test: Antimicrobial activity against mega::aad9-positive Streptococcus pneumoniae XZ8006 expressing PmefE-lacZ gene induced by pretreatment with 50 ug/ml of LL-37 peptide for 1 hr by microdilution method; summary of the method: as §3
smiles,measurement,setting,value
CC[C@H](C)[C@H](NC(=O)[C@H](CCCCN)NC(=O)[C@H](CCC(=O)O)NC(=O)[C@H](CCCCN)NC(=O)[C@H](CO)NC(=O)[C@H](CCCCN)NC(=O)[C@H](CCCNC(=N)N)NC(=O)[C@H](Cc1ccccc1)NC(=O)[C@H](Cc1ccccc1)NC(=O)[C@H](CC(=O)O)NC(=O)CNC(=O)[C@H](CC(C)C)NC(=O)[C@@H](N)CC(C)C)C(=O)NCC(=O)N[C@@H](CCCCN)C(=O)N[C@@H](CCC(=O)O)C(=O)N[C@@H](Cc1ccccc1)C(=O)N[C@@H](CCCCN)C(=O)N[C@@H](CCCNC(=N)N)C(=O)N[C@H](C(=O)N[C@H](C(=O)N[C@@H](CCC(N)=O)C(=O)N[C@@H](CCCNC(=N)N)C(=O)N[C@H](C(=O)N[C@@H](CCCCN)C(=O)N[C@@H](CC(=O)O)C(=O)N[C@@H](Cc1ccccc1)C(=O)N[C@@H](CC(C)C)C(=O)N[C@@H](CCCNC(=N)N)C(=O)N[C@@H](CC(N)=O)C(=O)N[C@@H](CC(C)C)C(=O)N[C@H](C(=O)N1CCC[C@H]1C(=O)N[C@@H](CCCNC(=N)N)C(=O)N[C@H](C(=O)N[C@@H](CCC(=O)O)C(=O)N[C@@H](CO)C(=O)O)[C@@H](C)O)C(C)C)[C@@H](C)CC)C(C)C)[C@@H](C)CC [CATHELICIDIN],MBC,[1],1000 µg/mL
same,MIC,[1],500 µg/mL
same,MBC,[2],250 µg/mL
same,MIC,[2],125 µg/mL
same,MIC,[3],12 µg/mL
same,MIC,[4],0.125 µg/mL
same,MBC,[5],> 2000 µg/mL
same,MIC,[5],2000 µg/mL
same,MIC,[6],12 µg/mL
same,MIC,[7],0.125 µg/mL
same,MIC,[8],0.125 µg/mL
same,MBC,[9],250 µg/mL
same,MIC,[9],125 µg/mL
same,MBC,[10],> 2000 µg/mL
same,MIC,[10],2000 µg/mL
same,MBC,[11],1000 µg/mL
same,MIC,[11],500 µg/mL
same,MBC,[12],250 µg/mL
same,MIC,[12],64 µg/mL
same,MBC,[13],> 2000 µg/mL
same,MIC,[13],2000 µg/mL
same,MBC,[14],250 µg/mL
same,MIC,[14],125 µg/mL
same,MBC,[15],250 µg/mL
same,MIC,[15],125 µg/mL
same,MBC,[16],> 2000 µg/mL
same,MIC,[16],2000 µg/mL
same,MBC,[17],500 µg/mL
same,MIC,[17],250 µg/mL
CC[C@H]1OC(=O)[C@H](C)[C@@H](O[C@H]2C[C@@](C)(OC)[C@@H](O)[C@H](C)O2)[C@H](C)[C@@H](O[C@@H]2O[C@H](C)C[C@H](N(C)C)[C@H]2O)[C@](C)(O)C[C@@H](C)C(=O)[C@H](C)[C@@H](O)[C@]1(C)O [ERYTHROMYCIN],MBC,[1],8 µg/mL
same,MIC,[1],1 µg/mL
same,MBC,[2],4 µg/mL
same,MIC,[2],0.5 µg/mL
same,MBC,[18],> 64 µg/mL
same,MIC,[18],8 µg/mL
same,MBC,[19],32 µg/mL
same,MIC,[19],16 µg/mL
same,MBC,[9],4 µg/mL
same,MIC,[9],0.5 µg/mL
same,MBC,[20],> 64 µg/mL
same,MIC,[20],4 µg/mL
same,MBC,[11],16 µg/mL
same,MIC,[11],2 µg/mL
same,MBC,[21],4 µg/mL
same,MIC,[21],0.5 µg/mL
same,MBC,[22],32 µg/mL
same,MIC,[22],8 µg/mL
same,MBC,[23],2 µg/mL
same,MIC,[23],0.125 µg/mL
same,MBC,[24],4 µg/mL
same,MIC,[24],0.5 µg/mL
same,MBC,[17],4 µg/mL
same,MIC,[17],0.25 µg/mL
